Measurements published in ChEMBL document CHEMBL2417398, “Synthesis, antileishmanial activity and structure-activity relationship of 1-N-X-phenyl-3-N'-Y-phenyl-benzamidines” (Eur J Med Chem, 2013).

How the values were obtained:
Leishmania amazonensis = assay: Antileishmanial activity against Leishmania amazonensis MHOM/BR/77/LTB0016 promastigotes after 24 hrs by cell counting; type: functional, organism-based
Procedure, shortened: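 L. amazonensis MHOM/BR/77/LTB0016 promastigotes grown at 25 °C in LIT medium with 10% (v/v) heat-inactivated FCS, harvested in late log phase and set to 4 x 10^6 /mL. Drugs in DMSO (up to 1.6% v/v) at 160 to 5 μg/mL for 24 h. Surviving parasites counted in a Neubauer chamber. Inhibition taken against DMSO and untreated controls. IC50 from linear regression of % inhibition versus log concentration.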

[1] = Cytotoxicity against macrophages (unknown origin) at 320 ug/ml; type: cell-based; conditions: macrophage
Leishmania braziliensis = assay: Antileishmanial activity against Leishmania braziliensis promastigotes after 24 hrs by cell counting; type: functional, organism-based
Procedure, shortened: (§1)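 Promastigotes given drugs in DMSO (at most 1.6% v/v) over 160 to 5 μg/mL for 24 h. Remaining parasites counted in a Neubauer chamber and % inhibition set against DMSO-only and parasite-only controls. IC50 derived by linear regression of % inhibition against log drug concentration.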

Leishmania chagasi = assay: Antileishmanial activity against Leishmania chagasi promastigotes after 24 hrs by cell counting; type: functional, organism-based; procedure, shortened: as §1
[2] = Leishmania amazonensis, MHOM/BR/77/LTB0016, 24 h

Structure (SMILES)	logIC50 (Leishmania amazonensis; [2])	also measured
COc1ccc(/C(=N/c2ccccc2)Nc2ccc([N+](=O)[O-])cc2)cc1	1.22	
COc1ccc(/N=C(\Nc2ccccc2)c2cccc(OC)c2)cc1	2.57	
COc1ccc(/C(=N/c2ccccc2)Nc2ccc(S(N)(=O)=O)cc2)cc1	1.79	
COc1ccc(/N=C(\Nc2ccccc2)c2ccc(OC)cc2)cc1 [listing 1 of 2 here]		Activity [1]: 15%; logIC50 (Leishmania amazonensis): 2.8; logIC50 (Leishmania braziliensis): 1.52; logIC50 (Leishmania chagasi): 1.95
COc1ccc(/C(=N/c2ccccc2)Nc2ccccc2)cc1 [listing 1 of 2 here]	1.9	logIC50 (Leishmania braziliensis; Leishmania braziliensis, 24 h): 2.05; logIC50 (Leishmania chagasi; Leishmania chagasi, 24 h): 2.76
COc1ccc(/N=C(\Nc2ccccc2)c2ccc3c(c2)OCO3)cc1	1.6	
COc1ccc(/C(=N/c2ccccc2)Nc2cccc([N+](=O)[O-])c2)cc1	2.59	
COc1ccc(/C(=N/c2ccccc2)Nc2ccc(C)cc2)cc1	2.42	
COc1ccc(/C(=N/c2ccccc2)Nc2cccc(O)c2)cc1	2.65	
COc1ccc(/N=C(\Nc2ccc(OC)cc2)c2ccc(OC)cc2)cc1	> 3	
N=C(N)c1ccc(OCCCCCOc2ccc(C(=N)N)cc2)cc1 [PENTAMIDINE]	1.05	Activity [1]: 100%; logIC50 (Leishmania braziliensis; Leishmania braziliensis, 24 h): 1.36; logIC50 (Leishmania chagasi; Leishmania chagasi, 24 h): 1.76
COc1ccc(/C(=N/c2ccccc2)Nc2ccc(Cl)c([N+](=O)[O-])c2)cc1	1.1	
COc1ccc(/C(=N/c2ccccc2)Nc2ccccc2)cc1 [listing 2 of 2 here]		Activity [1]: Non-toxic; logIC50 (Leishmania amazonensis): 1.85; logIC50 (Leishmania braziliensis): 1.9; logIC50 (Leishmania chagasi): 1.91
COc1ccc(/C(=N/c2ccccc2)Nc2cccc(Cl)c2)cc1	1.11	
COc1ccc(/C(=N/c2ccccc2)Nc2cccc(OC)c2)cc1	1.68	
COc1ccc(/C(=N/c2ccccc2)Nc2ccc(F)cc2)cc1	1.43	
COc1ccc(/N=C(\Nc2ccccc2)c2ccc(OC)cc2)cc1 [listing 2 of 2 here]	1.82	logIC50 (Leishmania braziliensis; Leishmania braziliensis, 24 h): 1.42; logIC50 (Leishmania chagasi; Leishmania chagasi, 24 h): 2.04
COc1ccc(/N=C(\Nc2ccc(OC)cc2)c2ccccc2)cc1 [listing 1 of 2 here]		Activity [1]: 100%; logIC50 (Leishmania amazonensis): 2.24; logIC50 (Leishmania braziliensis): 2.25; logIC50 (Leishmania chagasi): 2.25
COc1ccc(/C(=N/c2ccccc2)Nc2ccc(Cl)cc2)cc1	1.9	
COc1ccc(/C(=N/c2ccccc2)Nc2cccc(C)c2)cc1	2.42	
COc1ccc(/C(=N/c2ccccc2)Nc2ccc(Br)cc2)cc1	1.34	
COc1ccc(/N=C(\Nc2ccccc2)c2ccccc2)cc1	2.8	
COc1ccc(/N=C(\Nc2ccc(OC)cc2)c2ccccc2)cc1 [listing 2 of 2 here]	1.62	logIC50 (Leishmania braziliensis; Leishmania braziliensis, 24 h): 2.13; logIC50 (Leishmania chagasi; Leishmania chagasi, 24 h): > 3
COc1ccc(/C(=N/c2ccccc2)Nc2ccc(O)cc2)cc1	2.51	
COc1ccc(/C(=N/c2ccccc2)Nc2cccc(F)c2)cc1	1.62	
COc1cccc(/C(=N/c2ccccc2)Nc2ccccc2)c1	2.56	
